From ChEMBL document CHEMBL4145525, “Machine learning prioritizes synthesis of primaquine ureidoamides with high antimalarial activity and attenuated cytotoxicity” (Eur J Med Chem, 2018)

Assays:
[1] = Selectivity index, ratio of IC50 for rat L6 cells to IC50 for erythrocytic stage of Plasmodium falciparum NF54; format: toxicity; conditions: read-out: Ratio IC50
Outline: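 Ratio of the L6 cytotoxicity IC50 to the IC50 against P. falciparum NF54.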

NCI-H460 [2] = assay: Cytotoxicity against human NCI-H460 cells assessed as growth inhibition after 72 hrs by MTT assay; format: cell-based; conditions: NCI-H460, 72 h
Outline: (§1)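 Monolayers grown in DMEM or RPMI-1640 with 10% FBS, 2 mM L-glutamine and penicillin/streptomycin at 37 °C, 5% CO2. Seeded at 2×10^4–4×10^4 cells/well and attached for 24 h. Five serial 10-fold dilutions added, final DMSO <0.2%. MTT read-out at 72 h; percentage growth calculated. IC50 by linear interpolation between concentrations bracketing 50% growth; at least two biological replicates.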

Plasmodium falciparum = assay: Antiplasmodial activity against erythrocytic stage of Plasmodium falciparum NF54 assessed as reduction in [3H]hypoxanthine incorporation after 48 hrs by liquid scintillation counting method; format: functional, organism-based
Outline: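 Asexual blood-stage NF54 grown in hypoxanthine-free RPMI 1640 with HEPES, NaHCO3, neomycin and Albumax, using washed human A+ erythrocytes at 2.5% hematocrit and 0.3% parasitemia. Compounds were made as 10 mg/ml DMSO stocks and run as eleven 3-fold dilutions, 100 to 0.002 µg/ml. Incubation at 37 °C in 4% CO2, 3% O2, 93% N2. After 48 h, 0.5 µCi 3H-hypoxanthine was added for a further 24 h, then harvested and scintillation counted. IC50 by linear interpolation of sigmoidal curves; averages of 2–3 independent experiments.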

L6 = assay: Cytotoxicity against rat L6 cells assessed as reduction in cell viability after 70 hrs by Alamar blue assay; format: cell-based; conditions: L6, 70 h
Outline: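 L6 rat skeletal myoblasts were plated at 4000 cells/well in RPMI 1640 with L-glutamine and 10% FBS. Eleven 3-fold drug dilutions, 100 to 0.002 µg/ml. After 70 h, Alamar Blue was added for 2 h and fluorescence read (ex 536 nm, em 588 nm). IC50 by linear interpolation from sigmoid dose-inhibition curves.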

A2780 = assay: Cytotoxicity against human A2780 cells assessed as growth inhibition after 72 hrs by MTT assay; format: cell-based; conditions: A2780, 72 h; outline: as §1
NCI-H460 [3] = assay: Cytotoxicity against human NCI-H460 cells assessed as growth inhibition at 10 uM cotreated with G6PD inhibitor 6-AN after 72 hrs by MTT assay; format: cell-based; conditions: nci-h460, 72 h
Outline: (§2)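 Adherent cells seeded at 2×10^4–4×10^4 cells/well and left 24 h, then treated with compound alone or together with 6-aminonicotinamide (always 10 µM, used to mimic G6PD deficiency). Final DMSO <0.2%. Growth measured by MTT after 72 h and expressed as percentage growth relative to untreated cells.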

MCF7 [4] = assay: Cytotoxicity against human MCF7 cells assessed as growth inhibition at 10 uM cotreated with G6PD inhibitor 6-AN after 72 hrs by MTT assay; format: cell-based; conditions: mcf7, 72 h; outline: as §2
MCF7 [5] = assay: Cytotoxicity against human MCF7 cells assessed as growth inhibition after 72 hrs by MTT assay; format: cell-based; conditions: MCF7, 72 h; outline: as §1
[6] = Cytotoxicity against human MCF7 cells assessed as cell growth at 10 uM after 72 hrs by MTT assay relative to control; format: cell-based; conditions: read-out: Activity; outline: as §2
HL-60 = assay: Cytotoxicity against human HL60 cells assessed as growth inhibition after 72 hrs by MTT assay; format: cell-based; conditions: HL-60, 72 h
[7] = Cytotoxicity against human MCF7 cells assessed as cell growth at 10 uM cotreated with G6PD inhibitor 6-AN after 72 hrs by MTT assay relative to control; format: cell-based; outline: as §2
SW-620 = assay: Cytotoxicity against human SW620 cells assessed as growth inhibition after 72 hrs by MTT assay; format: cell-based; conditions: SW-620, 72 h; outline: as §1
CAPAN-1 = assay: Cytotoxicity against human Capan1 cells assessed as growth inhibition after 72 hrs by MTT assay; format: cell-based; conditions: CAPAN-1, 72 h
Outline: (§3)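 Cells cultured in DMEM or RPMI-1640 with 10% FBS, 2 mM L-glutamine and antibiotics at 37 °C, 5% CO2. Seeded at 2×10^4–4×10^4 cells/well and attached for 24 h before five serial 10-fold compound dilutions, final DMSO <0.2%. MTT at 72 h. IC50 interpolated between the two concentrations flanking 50% growth inhibition; single experiment.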

K562 = assay: Cytotoxicity against human K562 cells assessed as growth inhibition after 72 hrs by MTT assay; format: cell-based; conditions: K562, 72 h
HCT-116 = assay: Cytotoxicity against human HCT116 cells assessed as growth inhibition after 72 hrs by MTT assay; format: cell-based; conditions: HCT-116, 72 h; outline: as §3
[8] = Safety index, ratio of compound IC50 to primaquine IC50 for rat L6 cells; format: ADME, cell-based; conditions: read-out: Ratio IC50

Row | Compound | selectivity ratio [1] | IC50 (NCI-H460 [2]) | IC50 (Plasmodium falciparum) | IC50 (L6) | IC50 (A2780) | growth inhibition (GI) (NCI-H460 [3]) | growth inhibition (GI) (MCF7 [4]) | IC50 (MCF7 [5]) | viability at 72 h, 10 µM [6] | IC50 (HL-60) | viability at 72 h, 10 µM [7] | IC50 (SW-620) | IC50 (CAPAN-1) | IC50 (K562) | IC50 (HCT-116) | selectivity ratio [8]
1 | COc1ccc(C(=NNC(=O)NNC(=O)NCCCC(C)Nc2cc(OC)cc3cccnc23)c2ccc(OC)cc2)cc1 (stereo unspecified) | 61.9 | 5 µM | 1.9 to 2.2 µM | 136 µM | 0.06 µM | Toxic | Toxic | 0.9 to 1 µM |  |  |  |  |  |  |  | 
2 | COc1cc(NC(C)CCCNC(=O)NNC(=O)NCCNC(c2ccccc2)(c2ccccc2)c2ccccc2)c2ncccc2c1 (stereo unspecified) | > 83.3 | 3 µM | 1.2 µM | > 100 µM | 1 µM | Toxic | Toxic | 3 µM |  |  |  |  |  |  |  | 
3 | COc1ccc(C(=NNC(=O)NCCCC(C)Nc2cc(OC)cc3cccnc23)c2ccc(OC)cc2)cc1 (stereo unspecified) | 78.3 | > 100 µM | 2.3 to 2.4 µM | > 180 µM | 1 µM | Toxic | Toxic | 2.8 to 3 µM |  |  |  |  |  |  |  | 
4 | COc1cc(NC(C)CCCNC(=O)NC(C(=O)NC(c2ccccc2)c2ccccc2)c2ccc(Cl)cc2)c2ncccc2c1 (stereo unspecified) | > 114 | > 100 µM | 1.4 µM | > 160 µM | > 100 µM |  |  | > 100 µM | 80% | > 100 µM | 65% | 6 µM | > 100 µM | > 100 µM | > 100 µM | 2.7
5 | COc1cc(NC(C)CCCNC(=O)NC(CC(C)C)C(=O)NC(c2ccccc2)c2ccccc2)c2ncccc2c1 (stereo unspecified) | > 50 | > 100 µM | 3.4 µM | > 170 µM | 36 µM | Non-Toxic | Non-Toxic | > 100 µM |  | > 100 µM |  | > 100 µM | > 100 µM | > 100 µM | > 100 µM | 
6 | COc1cc(NC(C)CCCNC(=O)NC(C(=O)NC(c2ccccc2)c2ccc(Cl)cc2)c2ccccc2)c2ncccc2c1 (stereo unspecified) | > 53.3 | > 100 µM | 3 µM | > 160 µM | > 100 µM | Non-Toxic | Non-Toxic | > 100 µM |  | > 100 µM |  | > 100 µM | > 100 µM | > 100 µM | > 100 µM | 
7 | COc1cc(NC(C)CCCNC(=O)NC(C(=O)NC(c2ccccc2)c2ccc(Cl)cc2)c2ccc(Cl)cc2)c2ncccc2c1 (stereo unspecified) | > 83.3 | > 100 µM | 1.8 µM | > 150 µM | 14 µM | Non-Toxic |  | > 100 µM | 93% | > 100 µM | 76% | > 100 µM | > 100 µM | > 100 µM | > 100 µM | 2.5
8 | COc1cc(NC(C)CCCNC(=O)NC(C(=O)N(C)C(c2ccccc2)c2ccccc2)c2ccccc2)c2ncccc2c1 (stereo unspecified) | > 21.5 | 64 µM | 6.5 µM | > 140 µM |  |  |  | > 100 µM |  | > 100 µM |  | > 100 µM | > 100 µM | > 100 µM | > 100 µM | 
9 | COc1cc(NC(C)CCCN)c2ncccc2c1 (stereo unspecified) [PRIMAQUINE PHOSPHATE] | 39.7 | 10 µM | 1.5 µM | 59.5 µM | 5 µM |  |  | 5 µM | 25% | 11.4 µM |  | 14 µM | 14.2 µM | 12 µM | 44.2 µM | 
